Reference: the RNAGym collection of RNA variant scans (doi:10.1126/science.aae0568)
Fewer inactive variants are shown than the library holds.

B1: tRNA (parent)
chain: GUUCCGUUGGCGUAAUGGUAACGCGUCUCCCUCCUAAGGAGAAGACUGCGGGUUCGAGUCCCGUACGGAACG

Variants of: B1
Experiment: yeast fitness relative to wild type (ratio to wild type); higher = fitter; tRNA-Arg(CCU), competitive growth, 37 C, YPD
Procedure, shortened: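 Start and end populations of a pooled competition were compared by 100-nucleotide paired-end sequencing of gene amplicons. The Saccharomyces cerevisiae strains carried tRNA-Arg(CCU) gene variants at the native genomic locus, synthesised with a 3% per-site mutation rate at 69 sites, and competed in YPD at 37°C for 24 hours in six parallel replicates. Darwinian fitness relative to wild type was based on the change in genotype frequencies. Genotypes required ≥ 100 starting reads, and estimates < 0.5 were set to 0.5.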

Variant	yeast fitness
U16A C46U C55A	≤ 0.5
U16A C55A G68A	≤ 0.5
U16A C61G C66G	≤ 0.5
U16A C55A C61A	≤ 0.5
U16A C30U	0.817
U16A C30A	0.912
U16A C30G	0.567
U16A G18U A37C C60A A70G	≤ 0.5
U16A C31A A69C	0.633
U16A C34A C60A	0.574
U16A A37G A43G	≤ 0.5
U16A A42U G56A G58A	0.817
U16A G18A C31G	0.527
U16A C24U C30G U35A C49A G67C	0.751
U16A C22G A45C	0.607
U16A C60A	0.668
U16A A45G G58A	0.591
U16A C46U G68C	0.651
U16A C31A C33G G38A	≤ 0.5
U16A A20U	0.855
U16A A20G	0.961
U16A G18A	0.846
U16A C34G	0.683
U16A G18A C31U C66U	≤ 0.5

Variant	yeast fitness
U16A A20C C22U C33U A42G	≤ 0.5
U16A A65C	0.939
U16A C24G A43C G63A	≤ 0.5
U16A G17A C22G	0.578
U16A C22A C66U	0.675
U16A C30U A40C G68A	0.594
U16A A42G C49G	0.542
U16A A37C	0.653
U16A A21U A45C	≤ 0.5
U16A A21U C27U A40U C66A	≤ 0.5
U16A C29G G41C A45U	≤ 0.5
U16A A21U C46U C61G	≤ 0.5
U16A C46U	1.04
U16A C46A	0.92
U16A A20C C29G G63A G68C	≤ 0.5
U16A A21C C29U	≤ 0.5
U16A	0.992
U16A A45U	1
U16A A43C C49U	0.656
U16A A21C A37C G68A	0.551
U16A A21C G58A	≤ 0.5
U16A A20C C24G C33G	≤ 0.5
U16A A37U C62A	≤ 0.5
U16A A37U C62G	≤ 0.5

Variant	yeast fitness
U16A C30A A69U	0.979
U16A A20U C24G C33G A65G C66A	≤ 0.5
U16A C29G C46U C49U U59G A65U G68A	0.537
U16A A45C A69C	0.662
U16A C33G A36U	0.57
U16A C33U A36G G38C	≤ 0.5
U16A C24U G44C C61U	0.66
U16A G17C C61G A70C	≤ 0.5
U16A A21U C27U A40U A65U A70C	≤ 0.5
U16A G18C U35A C55G A69G	0.64
U16A C33G G58A G68C	≤ 0.5
U16A C27A C62G	≤ 0.5
U16A C30G G44C	≤ 0.5
U16A C22A C29U A36G A45C	≤ 0.5
U16A A45G G50A	≤ 0.5
U16A C29G C31G C55A C62U A69C	≤ 0.5
U16A A42G	0.749
U16A G17U G18C G48C	0.764
U16A A21G C27G A57G	≤ 0.5
U16A C22U U26C U54G	≤ 0.5
U16A C29U A45G C46U A69U	≤ 0.5
U16A C22G C34U G51A	≤ 0.5
U16A C30G A40G U54C	≤ 0.5
U16A G18C A20G C22U G58C C61A	≤ 0.5

Variant	yeast fitness
U16A C55U C61G A65G	≤ 0.5
U16A C30U A40C	≤ 0.5
U16A A20G C62A	0.546
U16A C30G G50A A70G	≤ 0.5
U16A A20U G50A	0.513
U16A C22A G56A	0.696
U16A C27U G38A C60G A65C	≤ 0.5
U16A C34U U47C A57U	≤ 0.5
U16A C55A A70U	0.542
U16A C24G U47C	0.536
U16A C27G C49A A69G	0.532
U16A G18C A36G G48C	≤ 0.5
U16A C27G U64C C66U G67A	≤ 0.5
U16A C34A A40U G44A G63A	≤ 0.5
U16A A45C G63C U64C	≤ 0.5
U16A C24A C30G C34U U47C	≤ 0.5
U16A A43G	1.01
U16A A43U	1.14
U16A C24U C33U A36U A40U	≤ 0.5
U16A A69U	1.03
U16A C60U U64C A65C	≤ 0.5
U16A C30U A40C G48C G67C	≤ 0.5
U16A C49G	0.769
U16A A21U C24A	≤ 0.5

Variant	yeast fitness
U16A G18C G39A G52A	≤ 0.5
U16A A37C C60A U64C	≤ 0.5
U16A C66A	0.653
U16A C33G	0.612
U16A C24U C34G G38C	≤ 0.5
U16A G17A C33A G38C A43G U53C	≤ 0.5
U16A C22U U28C U32C A42G C55G	≤ 0.5
U16A A21C C34A A37C G68A	≤ 0.5
U16A C55G	0.54
U16A C31A C33A U35C U47A	≤ 0.5
U16A A20U C46A	≤ 0.5
U16A C24U A42U A45U U53A G56A	≤ 0.5
U16A C33G C66G	≤ 0.5
U16A G18C G50A A57C	≤ 0.5
U16A C49G A69U	≤ 0.5
U16A C31A C34G	≤ 0.5
U16A C31A	0.645
U16A C31U	0.979
U16A A57G	0.974
U16A A57C	0.668
U16A A57U	0.732
U16A C62G	0.867
U16A A36G G51A U64C A65G	≤ 0.5
U16A G18C A20G C22U A65C	≤ 0.5

Variant	yeast fitness
U16A C30G A37C G68C	≤ 0.5
U16A G17A A57G C66U	≤ 0.5
U16A A43G A69G A70G	≤ 0.5
U16A C31G A69U	0.601
U16A C46A A69U	0.715
U16A A45C A65G	≤ 0.5
U16A C24U C34A C62A A65G	≤ 0.5
U16A C30A U35G	≤ 0.5
U16A C29U A37G	≤ 0.5
U16A C30U A36U G63A	≤ 0.5
U16A C31A A65C	≤ 0.5
U16A C22G U26C C34G A37C A40U A45G C62A	≤ 0.5
U16A A37U G56A A65U	≤ 0.5
U16A A42C U54A	≤ 0.5
U16A C22U A69U	0.64
U16A A21G C31U C34G A45C C66G	≤ 0.5
U16A C30U G56C	≤ 0.5
U16A A21C A36G G44A U59A	≤ 0.5
U16A C30U A42U	0.618
U16A C61G A65G	≤ 0.5
U16A A20G A21G C34U G44A C61A G67C	≤ 0.5
U16A C34U A36G A40C G44C	≤ 0.5
U16A C33A U53A G63A	≤ 0.5
U16A C30G G44C C61A	≤ 0.5

Variant	yeast fitness
U16A A40C C55A C66A	≤ 0.5
U16A A45C G63C U64C C66U	≤ 0.5
U16A A21C G44A U59A	0.847
U16A C27U C49U	0.61
U16A C24U G44C	0.6
U16A G17A C22G C49U C61U G68C	≤ 0.5
U16A A37G A40C G58A	0.604
U16A C61G	0.631
U16A C61U	1.02
U16A A20G C27U G41C G63A	≤ 0.5
U16A C30A A43C	1.04
U16A C29G A42G C46G A65U	≤ 0.5
U16A A21C	0.686
U16A C34U G38A A42U	≤ 0.5
U16A C33U G38C	0.625
U16A C24U C55U	0.913
U16A C24G U35G	≤ 0.5
U16A A21G C34U G67C	≤ 0.5
U16A C34U A57G C60A	≤ 0.5
U16A A57C C66U A69C	≤ 0.5
U16A A36C A37G G56C	≤ 0.5
U16A A20U C24G C33G C61A G67C	0.561
U16A G18A C31U A69C	≤ 0.5
